Experimental data from ChEMBL document CHEMBL2401714, “New linezolid-like 1,2,4-oxadiazoles active against Gram-positive multiresistant pathogens” (Eur J Med Chem, 2013).
≈ marks a conversion by molar mass, not a printed value.

Columns and labels:
Staphylococcus aureus [1] = test: Antibacterial activity against methicillin-resistant Staphylococcus aureus 433 assessed as growth inhibition after 18 to 24 hrs by broth microdilution method; assay type: functional
In short: (§1)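 CLSI broth microdilution: serial 2-fold dilutions of each compound in Mueller-Hinton broth, with DMSO as solvent. An equal volume of inoculum (1 × 10⁶ CFU/mL) is added to each well holding the dilutions. MIC is the lowest concentration causing no visible turbidity. Values are expressed in […]. Clinical MRSA collection isolates 433 and F511, and reference strain Mu50.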

Staphylococcus aureus [2] = test: Antibacterial activity against methicillin-susceptible Staphylococcus aureus M923 assessed as growth inhibition after 18 to 24 hrs by broth microdilution method; assay type: functional
In short: (§2)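 CLSI broth microdilution against S. aureus isolates. Two-fold serial dilutions were made in Mueller-Hinton broth, with DMSO as the compound solvent. An equal volume of inoculum (1 × 10⁶ CFU/mL) was added to each well. MIC was taken as the lowest concentration giving no visible turbidity of the medium.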

Staphylococcus aureus [3] = test: Antibacterial activity against methicillin-susceptible Staphylococcus aureus ATCC 29213 assessed as growth inhibition after 18 to 24 hrs by broth microdilution method; assay type: functional; in short: as §2
Staphylococcus aureus [4] = test: Antibacterial activity against methicillin-resistant Staphylococcus aureus ATCC 700699 assessed as growth inhibition after 18 to 24 hrs by broth microdilution method; assay type: functional; in short: as §1
Staphylococcus aureus [5] = test: Antibacterial activity against methicillin-resistant Staphylococcus aureus F511 assessed as growth inhibition after 18 to 24 hrs by broth microdilution method; assay type: functional; in short: as §1
HepG2 [6] = test: Cytotoxicity against human HepG2 cells assessed as reduction of cell viability at 50 ug/ml by MTT assay; assay type: cell-based
In short: (§3)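 Cells were exposed to increasing compound concentrations, with a DMSO solvent control. HepG2 and HaCaT were grown in DMEM, and PK15 in DMEM/M199 (1:1), all with 10% heat-inactivated fetal serum. MTT (5 mg/mL stock, 1.2 mM final) was added for 1 h 30 min at 37 °C. The reaction was stopped with 90% ethanol, cells were spun at 800 × g for 10 min, and A570 was read. Values are means ± S.E. of 3 experiments run in triplicate.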

HepG2 [7] = test: Cytotoxicity against human HepG2 cells assessed as reduction of cell viability at 400 ug/ml by MTT assay relative to control; assay type: cell-based; in short: as §3
HaCaT [8] = test: Cytotoxicity against human HaCaT cells assessed as cell death at 200 to 400 ug/ml by MTT assay relative to control; assay type: cell-based; in short: as §3
[9] = Cytotoxicity against porcine PK-15 cells assessed as reduction of cell viability at 5 ug/ml by MTT assay relative to control; assay type: cell-based, Sus scrofa; conditions: pig; in short: as §3
[10] = Cytotoxicity against porcine PK-15 cells assessed as reduction of cell viability at 25 to 200 ug/ml by MTT assay; assay type: cell-based, Sus scrofa; conditions: pig; in short: as §3
[11] = Cytotoxicity against porcine PK-15 cells assessed as reduction of cell viability at 100 ug/ml by MTT assay relative to control; assay type: cell-based, Sus scrofa; conditions: pig; in short: as §3
HepG2 [12] = test: Cytotoxicity against human HepG2 cells assessed as reduction of cell viability at 5 to 400 ug/ml by MTT assay; assay type: cell-based; in short: as §3
[13] = Cytotoxicity against porcine PK-15 cells assessed as reduction of cell viability at 200 to 400 ug/ml by MTT assay relative to control; assay type: cell-based, Sus scrofa; conditions: pig; in short: as §3
HaCaT [14] = test: Cytotoxicity against human HaCaT cells assessed as reduction of cell viability at 5 ug/ml by MTT assay; assay type: cell-based; in short: as §3
[15] = Cytotoxicity against porcine PK-15 cells assessed as reduction of cell viability by MTT assay; assay type: cell-based, Sus scrofa; conditions: pig; in short: as §3
HaCaT [16] = test: Cytotoxicity against human HaCaT cells assessed as induction of cell death at => 25 ug/ml by MTT assay relative to control; assay type: cell-based; in short: as §3
[17] = Cytotoxicity against porcine PK-15 cells assessed as reduction of cell viability at 5 to 400 ug/ml by MTT assay; assay type: cell-based, Sus scrofa; conditions: pig; in short: as §3

Compound | MIC (Staphylococcus aureus [1]) | MIC (Staphylococcus aureus [2]) | MIC (Staphylococcus aureus [3]) | MIC (Staphylococcus aureus [4]) | MIC (Staphylococcus aureus [5]) | also measured
Cc1noc(-c2ccc(N3CC(Cn4cccn4)OC3=O)cc2F)n1 (racemic) | > 50 µg/mL | > 50 µg/mL | > 50 µg/mL | > 50 µg/mL | > 50 µg/mL | 
Cc1noc(-c2ccc(N3CC(Cn4cccn4)OC3=O)cc2)n1 (racemic) | > 50 µg/mL | > 50 µg/mL | > 50 µg/mL | > 50 µg/mL | > 50 µg/mL | 
CC(=O)NCC1CN(c2ccc(-c3nc(C)no3)cc2)C(=O)O1 (racemic) | 1.6 µg/mL (≈ 5.06 µM) | 6.25 µg/mL (≈ 19.8 µM) | 12.5 µg/mL (≈ 39.5 µM) | 6.25 µg/mL (≈ 19.8 µM) | 12.5 µg/mL (≈ 39.5 µM) | 
CC(=S)NCC1CN(c2ccc(-c3nc(C)no3)c(F)c2)C(=O)O1 (racemic) | 0.8 µg/mL (≈ 2.28 µM) | 1.6 µg/mL (≈ 4.57 µM) | 1.6 µg/mL (≈ 4.57 µM) | ≤ 0.4 µg/mL | 1.6 µg/mL (≈ 4.57 µM) | Activity (HepG2 [6]): Toxic; Activity (HepG2 [7]): 40%; Activity (HaCaT [8]): > 50%; Activity [9]: < 10%; Activity [10]: Toxic
Cc1noc(-c2ccc(N3CC(CN=[N+]=[N-])OC3=O)cc2F)n1 (racemic) | > 50 µg/mL | > 50 µg/mL | > 50 µg/mL | > 50 µg/mL | > 50 µg/mL | 
Cc1noc(-c2ccc(N3CC(Cn4ccnc4)OC3=O)cc2)n1 (racemic) | > 50 µg/mL | > 50 µg/mL | > 50 µg/mL | > 50 µg/mL | > 50 µg/mL | 
Cc1noc(-c2ccc(N3CC(Cn4cncn4)OC3=O)cc2)n1 (racemic) | > 50 µg/mL | > 50 µg/mL | > 50 µg/mL | > 50 µg/mL | > 50 µg/mL | 
CC(=O)NCC1CN(c2ccc(-c3nc(C)no3)c(F)c2)C(=O)O1 (racemic) | 1.6 µg/mL (≈ 4.79 µM) | 6.25 µg/mL (≈ 18.7 µM) | 12.5 µg/mL (≈ 37.4 µM) | 6.25 µg/mL (≈ 18.7 µM) | 12.5 µg/mL (≈ 37.4 µM) | 
CC(=S)NCC1CN(c2ccc(-c3nc(C)no3)cc2)C(=O)O1 (racemic) | 1.6 µg/mL (≈ 4.81 µM) | 1.6 µg/mL (≈ 4.81 µM) | 3.13 µg/mL (≈ 9.42 µM) | ≤ 0.4 µg/mL | 1.6 µg/mL (≈ 4.81 µM) | Activity [11]: 70%; Activity (HepG2 [12]): Toxic; Activity [13]: > 90%; Activity (HaCaT [14]): Toxic; Activity [15]: Dose-dependent effect; Activity (HaCaT [16]): > 60%
Cc1noc(-c2ccc(N3CC(CI)OC3=O)cc2)n1 (racemic) | 25 µg/mL (≈ 64.9 µM) | > 50 µg/mL | > 50 µg/mL | 50 µg/mL (≈ 130 µM) | 50 µg/mL (≈ 130 µM) | 
Cc1noc(-c2ccc(N3CC(Cn4cncn4)OC3=O)cc2F)n1 (racemic) | > 50 µg/mL | > 50 µg/mL | > 50 µg/mL | > 50 µg/mL | > 50 µg/mL | 
CC(=O)NC[C@H]1CN(c2ccc(N3CCOCC3)c(F)c2)C(=O)O1 [LINEZOLID] | 1.6 µg/mL (≈ 4.74 µM) | 3.13 µg/mL (≈ 9.28 µM) | ≤ 0.4 µg/mL | 0.8 µg/mL (≈ 2.37 µM) | 3.13 µg/mL (≈ 9.28 µM) | Activity (HepG2 [12]): Non-toxic; Activity [17]: Non-toxic; Activity (HaCaT [8]): Toxic
Cc1noc(-c2ccc(N3CC(CN=[N+]=[N-])OC3=O)cc2)n1 (racemic) | > 50 µg/mL | > 50 µg/mL | > 50 µg/mL | > 50 µg/mL | > 50 µg/mL | 
Cc1noc(-c2ccc(N3CC(Cn4ccnc4)OC3=O)cc2F)n1 (racemic) | > 50 µg/mL | > 50 µg/mL | > 50 µg/mL | > 50 µg/mL | > 50 µg/mL | 
Cc1noc(-c2ccc(N3CC(CI)OC3=O)cc2F)n1 (racemic) | 50 µg/mL (≈ 124 µM) | > 50 µg/mL | > 50 µg/mL | 50 µg/mL (≈ 124 µM) | > 50 µg/mL | 
